Assay results from ChEMBL document CHEMBL2385036, “Peptaibols, tetramic acid derivatives, isocoumarins, and sesquiterpenes from a Bionectria sp. (MSX 47401)” (J Nat Prod, 2013).
In brackets after ≈: the same amount, converted by molar mass. Activity calls are given as the source filed them. No cut-off for these calls is given here.

How the values were obtained:
Staphylococcus aureus [1] = assay: Antimicrobial activity against methicillin-resistant Staphylococcus aureus GU 34864 after 7 days by broth microdilution method; type: functional; settings: GU 34864, 168 h
How it was run: (§1)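 MIC read-out; inocula were undiluted cultures plus cultures diluted 10- to 100,000-fold in growth medium. All measurements were run in duplicate.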

Staphylococcus aureus [2] = assay: Antimicrobial activity against methicillin-resistant Staphylococcus aureus DA 1 after 7 days by broth microdilution method; type: functional; settings: DA 1, 168 h; how it was run: as §1
Staphylococcus aureus [3] = assay: Antimicrobial activity against methicillin-resistant Staphylococcus aureus GU 53016 after 7 days by broth microdilution method; type: functional; settings: GU 53016, 168 h; how it was run: as §1
Candida albicans = assay: Antifungal activity against Candida albicans after 7 days by broth microdilution method; type: functional; settings: 168 h
How it was run: (§2)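 MIC by broth method: cultures diluted 10- to 100,000-fold in growth medium, with both undiluted cultures and the dilutions used as inocula; each measurement run in duplicate.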

Staphylococcus aureus [4] = assay: Antimicrobial activity against methicillin-resistant Staphylococcus aureus ATCC 43300 after 7 days by broth microdilution method; type: functional; settings: ATCC 43300, 168 h; how it was run: as §1
Staphylococcus aureus [5] = assay: Antimicrobial activity against methicillin-resistant Staphylococcus aureus GU 36361 after 7 days by broth microdilution method; type: functional; settings: GU 36361, 168 h; how it was run: as §1
Cryptococcus neoformans = assay: Antifungal activity against Cryptococcus neoformans after 7 days by broth microdilution method; type: functional; settings: 168 h; how it was run: as §2
Staphylococcus aureus [6] = assay: Antimicrobial activity against Staphylococcus aureus ATCC 6538 after 7 days by broth microdilution method; type: functional; settings: ATCC 6538, 168 h; how it was run: as §1
Staphylococcus aureus [7] = assay: Antimicrobial activity against methicillin-resistant Staphylococcus aureus GU 34380 after 7 days by broth microdilution method; type: functional; settings: GU 34380, 168 h; how it was run: as §1
Aspergillus niger = assay: Antifungal activity against Aspergillus niger after 7 days by broth microdilution method; type: functional; settings: 168 h; how it was run: as §2
Staphylococcus aureus [8] = assay: Antimicrobial activity against methicillin-resistant Staphylococcus aureus GU 52300 after 7 days by broth microdilution method; type: functional; settings: GU 52300, 168 h; how it was run: as §1
NCI-H460 = assay: Cytotoxicity against human NCI-H460 cells after 72 hrs by MTS assay; type: functional, cell-based
How it was run: (§3)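 Cell lines were MCF-7 human breast carcinoma (Karmanos Cancer Center), NCI-H460 human large cell lung carcinoma (ATCC HTB-177) and SF-268 human astrocytoma (NCI Developmental Therapeutics Program). The cytotoxicity protocol followed an earlier report.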

MCF7 = assay: Cytotoxicity against human MCF7 cells after 72 hrs by MTS assay; type: functional, cell-based; how it was run: as §3
SF-268 = assay: Cytotoxicity against human SF268 cells after 72 hrs by MTS assay; type: functional, cell-based; how it was run: as §3

| Compound | MIC (Staphylococcus aureus [1]) [µg/mL] | MIC (Staphylococcus aureus [2]) [µg/mL] | MIC (Staphylococcus aureus [3]) [µg/mL] | MIC (Candida albicans) [µg/mL] | MIC (Staphylococcus aureus [4]) [µg/mL] | MIC (Staphylococcus aureus [5]) [µg/mL] | MIC (Cryptococcus neoformans) [µg/mL] | MIC (Staphylococcus aureus [6]) [µg/mL] | MIC (Staphylococcus aureus [7]) [µg/mL] | MIC (Aspergillus niger) [µg/mL] | MIC (Staphylococcus aureus [8]) [µg/mL] | Activity (NCI-H460) | Activity (MCF7) | Activity (SF-268) | IC50 (NCI-H460; NCI-H460, 72 h) [µM] | IC50 (MCF7; MCF7, 72 h) [µM] | IC50 (SF-268; SF-268, 72 h) [µM] |
| --- | --- | --- | --- | --- | --- | --- | --- | --- | --- | --- | --- | --- | --- | --- | --- | --- | --- |
| CC1=CC[C@H]([C@](C)(O)CCC(O)C(C)(C)O)CC1 (some centres not stated) | > 118 | > 118 | > 118 | > 118 | > 118 | > 118 | > 118 | > 118 | > 118 | > 118 | > 118 |  |  |  |  |  |  |
| CC(CCCCCCCCC(=O)CCCCCCCCC[C@@H](O)CO[C@@H]1O[C@H](CO)[C@@H](O)[C@H](O)[C@H]1O)C(=O)C1=C(O)C(Cc2ccc(O)cc2)=NC1=O (some centres not stated) | 14 (≈ 18.7 µM) | 14 (≈ 18.7 µM) | 28 (≈ 37.4 µM) | > 55 | 14 (≈ 18.7 µM) | 28 (≈ 37.4 µM) | > 55 | 14 (≈ 18.7 µM) | 14 (≈ 18.7 µM) | > 55 | 28 (≈ 37.4 µM) | inactive | inactive | inactive |  |  |  |
| CC[C@H](C)[C@@H](NC(=O)[C@@](C)(CC)NC(=O)[C@@H]1C[C@@H](O)CN1C(=O)[C@@](C)(CC)NC(=O)[C@@](C)(CC)NC(=O)C(C)(C)NC(=O)[C@@H]1C[C@@H](O)CN1C(=O)[C@@](C)(CC)NC(=O)[C@H](CC(C)C)NC(=O)[C@@H]1C[C@@H](O)CN1C(=O)[C@](C)(CC)NC(=O)[C@H](CC(C)C)NC(=O)[C@@H]1C[C@@H](O)CN1C(=O)C(C)(C)NC(C)=O)C(=O)O[C@@H]([C@H](O)[C@H](O)CO)[C@H](O)CO | > 118 | > 118 | > 118 | > 118 | > 118 | > 118 | > 118 | > 118 | > 118 | > 118 | > 118 |  |  |  |  |  |  |
| CC(=O)c1coc(=O)c2c(O)cc(O)c(C)c12 |  |  |  |  |  |  |  |  |  |  |  |  |  |  | > 10 | > 10 | > 10 |
| C[C@@H]1[C@H](O)[C@@H](C)/C=C/C=C/C=C/C=C/C=C/C=C/C=C/[C@H](O[C@@H]2O[C@H](C)[C@@H](O)[C@H](N)[C@@H]2O)C[C@@H]2O[C@](O)(C[C@@H](O)C[C@@H](O)[C@H](O)CC[C@@H](O)C[C@@H](O)CC(=O)O[C@H]1C)C[C@H](O)[C@H]2C(=O)O [AMPHOTERICIN B] |  |  |  | 25 (≈ 27.1 µM) |  |  | 25 (≈ 27.1 µM) |  |  | 100 (≈ 108 µM) |  |  |  |  |  |  |  |
| CC[C@H](C)[C@@H](NC(=O)[C@@](C)(CC)NC(=O)[C@@H]1C[C@@H](O)CN1C(=O)C(C)(C)NC(=O)[C@@](C)(CC)NC(=O)C(C)(C)NC(=O)[C@@H]1C[C@@H](O)CN1C(=O)[C@@](C)(CC)NC(=O)[C@H](CC(C)C)NC(=O)[C@@H]1C[C@@H](O)CN1C(=O)[C@](C)(CC)NC(=O)[C@H](CC(C)C)NC(=O)[C@@H]1C[C@@H](O)CN1C(=O)C(C)(C)NC(C)=O)C(=O)O[C@@H]([C@H](O)[C@H](O)CO)[C@H](O)CO [CLONOSTACHIN] | > 118 | > 118 | > 118 | > 118 | > 118 | > 118 | > 118 | > 118 | > 118 | > 118 | > 118 |  |  |  |  |  |  |
| CN[C@H](CC(C)C)C(=O)N[C@H]1C(=O)N[C@@H](CC(N)=O)C(=O)N[C@H]2C(=O)N[C@H]3C(=O)N[C@H](C(=O)N[C@H](C(=O)O)c4cc(O)cc(O)c4-c4cc3ccc4O)[C@H](O)c3ccc(c(Cl)c3)Oc3cc2cc(c3O[C@@H]2O[C@H](CO)[C@@H](O)[C@H](O)[C@H]2O[C@H]2C[C@](C)(N)[C@H](O)[C@H](C)O2)Oc2ccc(cc2Cl)[C@H]1O [VANCOMYCIN] | 0.38 (≈ 0.262 µM) | 0.25 (≈ 0.173 µM) | 0.38 (≈ 0.262 µM) |  | 0.25 (≈ 0.173 µM) | 0.75 (≈ 0.518 µM) |  | 0.25 (≈ 0.173 µM) |  |  |  |  |  |  |  |  |  |
| CC(CCCCCCCCC(=O)CCCCCCCCC[C@@H](O)CO)C(=O)C1=C(O)[C@H](Cc2ccc(O)cc2)NC1=O (some centres not stated) [VIRGINEONE AGLYCONE] | 2.8 (≈ 4.76 µM) | 2.8 (≈ 4.76 µM) | 2.8 (≈ 4.76 µM) | > 88 | 2.8 (≈ 4.76 µM) | 5.5 (≈ 9.36 µM) | > 88 | 2.8 (≈ 4.76 µM) | 2.8 (≈ 4.76 µM) | > 88 | 5.5 (≈ 9.36 µM) | inactive | inactive | inactive |  |  |  |
| CC(CCCCCCCCC(=O)CCCCCCCCCC(O)CO[C@@H]1O[C@H](CO)[C@@H](O)[C@H](O)[C@@H]1O)C(=O)C1=C(O)C(Cc2ccc(O)cc2)NC1=O (some centres not stated) [VIRGINEONE] | 7.2 (≈ 9.6 µM) | 7.2 (≈ 9.6 µM) | 7.2 (≈ 9.6 µM) | 14.4 (≈ 19.2 µM) | 7.2 (≈ 9.6 µM) | 7.2 (≈ 9.6 µM) | 14.4 (≈ 19.2 µM) | 7.2 (≈ 9.6 µM) | 7.2 (≈ 9.6 µM) | 14.4 (≈ 19.2 µM) | 7.2 (≈ 9.6 µM) | inactive | inactive | inactive |  |  |  |
